Data: ChEMBL document CHEMBL4390648, “Chemical synthesis, crystal structure, versatile evaluation of their biological activities and molecular simulations of novel pyrithiobac derivatives” (Eur J Med Chem, 2019)
In brackets after ≈: the same amount, converted by molar mass. Activity calls are given as the source filed them. The rule behind the calls is not given here.

Key:
[1] = test system: Severe acute respiratory syndrome-related coronavirus; assay: Inhibition of SARS coronavirus M protease using AVLQSGFRKK as substrate at 20 uM by FRET assay relative to control
In short: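 Purified SARS-CoV Mpro assayed by FRET. Protein, compound and substrate were preheated at 37 °C and oscillated. Fluorescence (ex 320/em 405 nm) was read every 5 s for 200 reads.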

[2] = test system: Brassica rapa subsp. oleifera; assay: Herbicidal activity against Brassica campestris L assessed as inhibition of rape root growth at 10 mg/l root growth incubated for 48 hrs relative to control; type: functional
In short: (§1)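 Rape seeds soaked in distilled water for 4 h, then placed on filter paper wetted with inhibitor solution, 15 seeds per 6-cm dish. Germinated in the dark at 28 °C for 48 h. Mean length of 10 roots per plate measured.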

Arabidopsis thaliana [3] = assay: Inhibition of Arabidopsis thaliana AHAS catalytic subunit using pyruvate as substrate at 10 uM measured after 30 mins by colorimetric method relative to control
In short: (§2)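 Colorimetric assay in 50 mM potassium phosphate pH 7.0 with 50 mM pyruvate, 1 mM thiamine diphosphate, 10 mM MgCl2 and 10 μM FAD. Incubated 30 min at 37 °C for plant AHAS and 30 °C for fungal AHAS. Acetolactate formed was then quantified.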

Fusarium fujikuroi = assay: Antifungal activity against Gibberella fujikuroi assessed as reduction in growth at 50 mg/l by mycelium growth rate method relative to control; type: functional
In short: (§3)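 Mycelium growth rate method against S. sclerotiorum, P. capsici, P. piricola, R. cerealis, W. anthracnose and R. bakanae. Each compound tested at 50 mg/L, with chlorothalonil and PTB as controls. Relative inhibitory ratio (%) calculated from mycelial growth.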

Candida albicans [4] = assay: Antifungal activity against Candida albicans isolate 17 grown in YNB medium incubated for 24 hrs by microdilution method; type: functional; conditions: isolate 17, 24 h
In short: (§4)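 C. albicans standard strain SC5314 and clinical isolates g5 and 17# tested by broth microdilution in YNB or RPMI 1640 medium. Plates incubated at 35 °C for up to 72 h, with visual readings taken at 24 h. MIC taken as the lowest concentration preventing visible growth.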

Tobacco mosaic virus [5] = assay: Antiviral activity against Tobacco mosaic virus inoculated in Nicotiana tabacum leaves assessed as passivation by measuring local lesion numbers at 100 mg/l pre-incubated with virus for 30 mins followed by inoculation and measured up to 4 days; type: functional
In short: (§5)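 Passivation assay: TMV mixed with an equal volume of compound solution for 30 min, then rubbed onto the left half of N. tabacum L. leaves. The right half received virus mixed with solvent as control. Local lesions counted 3–4 days after inoculation. Compounds tested at 500 or 100 mg/L.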

Candida albicans [6] = assay: Antifungal activity against Candida albicans SC5314 grown in YNB medium incubated for 24 hrs by microdilution method; type: functional; conditions: SC5314, 24 h; in short: as §4
Ceratobasidium cereale = assay: Antifungal activity against Rhizoctonia cerealis assessed as reduction in growth at 50 mg/l by mycelium growth rate method relative to control; type: functional; in short: as §3
Tobacco mosaic virus [7] = assay: Antiviral activity against Tobacco mosaic virus inoculated in Nicotiana tabacum leaves assessed as passivation by measuring local lesion numbers at 500 mg/l pre-incubated with virus for 30 mins followed by inoculation and measured up to 4 days; type: functional; in short: as §5
Mythimna separata = assay: Insecticidal activity against Mythimna separata assessed as larval mortality at 600 mg/l by leaf-dip method; type: functional
[8] = test system: Botryosphaeria berengeriana; assay: Antifungal activity against Physalospora pyricola assessed as reduction in growth at 50 mg/l by mycelium growth rate method relative to control; type: functional; in short: as §3
Phytophthora capsici = assay: Antifungal activity against Phytophthora capsici assessed as reduction in growth at 50 mg/l by mycelium growth rate method relative to control; type: functional; in short: as §3
Colletotrichum = assay: Antifungal activity against Colletotrichum (W. anthracnose) assessed as reduction in growth at 50 mg/l by mycelium growth rate method relative to control; type: functional; in short: as §3
Arabidopsis thaliana [9] = assay: Inhibition of Arabidopsis thaliana AHAS catalytic subunit using pyruvate as substrate at 100 uM measured after 30 mins by colorimetric method relative to control; in short: as §2
Sclerotinia sclerotiorum = assay: Antifungal activity against Sclerotinia sclerotiorum assessed as reduction in growth at 50 mg/l by mycelium growth rate method relative to control; type: functional; in short: as §3
Candida albicans [10] = assay: Inhibition of Candida albicans AHAS catalytic subunit at 100 uM using pyruvate as substrate measured after 30 mins by colorimetric method relative to control; in short: as §2
Candida albicans [11] = assay: Antifungal activity against Candida albicans SC5314 grown in RPMI 1640 medium incubated for 24 hrs by microdilution method; type: functional; conditions: SC5314, 24 h; in short: as §4
Candida albicans [12] = assay: Antifungal activity against Candida albicans isolate g5 grown in RPMI 1640 medium incubated for 24 hrs by microdilution method; type: functional; conditions: isolate g5, 24 h; in short: as §4
Candida albicans [13] = assay: Antifungal activity against Candida albicans isolate g5 grown in YNB medium incubated for 24 hrs by microdilution method; type: functional; conditions: isolate g5, 24 h; in short: as §4
Candida albicans [14] = assay: Antifungal activity against Candida albicans isolate 17 grown in RPMI 1640 medium incubated for 24 hrs by microdilution method; type: functional; conditions: isolate 17, 24 h; in short: as §4
Candida albicans [15] = assay: Inhibition of Candida albicans AHAS catalytic subunit at 10 uM using pyruvate as substrate measured after 30 mins by colorimetric method relative to control; in short: as §2
[16] = test system: Brassica rapa subsp. oleifera; assay: Herbicidal activity against Brassica campestris L assessed as inhibition of rape root growth at 100 mg/l root growth incubated for 48 hrs relative to control; type: functional; in short: as §1

SMILES	inhibition [1] [%]	inhibition (INH) [2] [%]	inhibition (Arabidopsis thaliana [3]) [%]	inhibition at 50 µg/mL (Fusarium fujikuroi) [%]	MIC (Candida albicans [4]) [µg/mL]	inhibition (Tobacco mosaic virus [5])	MIC (Candida albicans [6]) [µg/mL]	inhibition at 50 µg/mL (Ceratobasidium cereale) [%]	inhibition at 500 µg/mL (Tobacco mosaic virus [7]) [%]	mortality at 600 µg/mL (Mythimna separata) [%]	inhibition at 50 µg/mL [8] [%]	inhibition at 50 µg/mL (Phytophthora capsici) [%]	inhibition at 50 µg/mL (Colletotrichum) [%]	inhibition (Arabidopsis thaliana [9]) [%]	inhibition at 50 µg/mL (Sclerotinia sclerotiorum) [%]	inhibition (Candida albicans [10]) [%]	MIC (Candida albicans [11]) [µg/mL]	MIC (Candida albicans [12]) [µg/mL]	MIC (Candida albicans [13]) [µg/mL]	MIC (Candida albicans [14]) [µg/mL]	also measured
COc1nc(OC)nc(Sc2ccc(C(=O)O)cc2Cl)n1	25.5	0	12.6	27.3	25 (≈ 76.3 µM)	inactive	100 (≈ 305 µM)	59.5	0	20	42.2	58.3	16.7	15.3	69.4	73	> 100	> 100	100 (≈ 305 µM)	> 100	inhibition (Candida albicans [15]): 25.6%; inhibition (INH) [16]: 58.2%
COc1nc(OC)nc(Sc2ccc(C#N)cc2Cl)n1	12.8	28.4	43.2	42.4	> 100	inactive	> 100	54.8	29.6	30	60.9	8.3	33.3	89.6	36.1	73.6	> 100	> 100	> 100	> 100	inhibition (Candida albicans [15]): 65.4%; inhibition (INH) [16]: 60.3%
COc1nc(OC)nc(Sc2cccc(Br)c2C#N)n1	96.3	0	40.3	21.2	6.25 (≈ 17.7 µM)	inactive	12.5 (≈ 35.4 µM)	31	0	75	73.4	25	47.6	74.7	13.9	71.1	> 100	> 100	12.5 (≈ 35.4 µM)	> 100	inhibition (Candida albicans [15]): 34.8%; inhibition (INH) [16]: 14.3%
COc1nc(OC)nc(Sc2ccc(Cl)cc2C#N)n1	85.1	0	44.9	33.3	> 100	inactive	> 100	45.2	0	0	71.9	16.7	23.8	71.3	27.8	79.9	> 100	> 100	> 100	> 100	inhibition (Candida albicans [15]): 52.1%; inhibition (INH) [16]: 16.6%
COc1nc(OC)nc(Sc2ccc(C(=O)O)cc2Br)n1	25	0	22.4	57.6	> 100	inactive	> 100	58.3	21.4	10	46.9	41.7	35.7	30	77.8	92.4	> 100	> 100	> 100	> 100	inhibition (Candida albicans [15]): 50.1%; inhibition (INH) [16]: 34.3%
COc1nc(OC)nc(Sc2ccc(C#N)cc2F)n1	49.7	41.8	42.9	27.3	6.25 (≈ 21.4 µM)	inactive	6.25 (≈ 21.4 µM)	58.3	0	0	54.7	16.7	23.8	63.3	13.9	85.4	100 (≈ 342 µM)	100 (≈ 342 µM)	12.5 (≈ 42.8 µM)	100 (≈ 342 µM)	inhibition (Candida albicans [15]): 55.7%; inhibition (INH) [16]: 54.2%
COc1nc(OC)nc(Sc2cccc(Cl)c2C#N)n1	76.6	0	19.8	21.2	> 100	inactive	> 100	27.4	0	5	51.6	33.3	40.5	79.3	50	59.5	> 100	> 100	> 100	> 100	inhibition (Candida albicans [15]): 38.9%; inhibition (INH) [16]: 17.4%
COc1cc(OC)nc(Sc2cc(C(F)(F)F)ccc2C#N)n1	29.9	12.3	18	45.5	> 100	inactive	> 100	70.2	35.8	65	28.1	66.7	26.2	91.6	11.1	26.1	> 100	> 100	> 100	> 100	inhibition (Candida albicans [15]): 7.9%; inhibition (INH) [16]: 66.1%
COc1nc(OC)nc(Sc2ccc(Cl)cc2C(=O)O)n1	24.2	0	5.5	0	> 100	inactive	> 100	52.4	0	40	40.6	8.3	16.7	59.6	61.1	68.8	> 100	> 100	> 100	> 100	inhibition (Candida albicans [15]): 39.3%; inhibition (INH) [16]: 24.2%
COc1nc(OC)nc(Sc2ccc(F)cc2C(=O)O)n1	94.5	1.6	3.3	30.3	50 (≈ 161 µM)	inactive	> 100	57.1	0	80	45.3	16.7	19	68.6	55.6	77.6	> 100	> 100	> 100	100 (≈ 321 µM)	inhibition (Candida albicans [15]): 56.1%; inhibition (INH) [16]: 33.3%
